# Source: PubChem (several laboratories)
# PP1 counter: PP1-alpha (human) inhibition in PP5 counter-screen; inhibition, % at 6.7 µM; hit rate 0.9% among 320,000; P62136; purified PP1alpha, OMFP fluorescence;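 active = inhibition above the mean inhibition of all tested compounds plus 3 SD, computed separately for each screening campaign, cut at about 15% in these data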
# Target sequence (P62136 whole entry, looked up): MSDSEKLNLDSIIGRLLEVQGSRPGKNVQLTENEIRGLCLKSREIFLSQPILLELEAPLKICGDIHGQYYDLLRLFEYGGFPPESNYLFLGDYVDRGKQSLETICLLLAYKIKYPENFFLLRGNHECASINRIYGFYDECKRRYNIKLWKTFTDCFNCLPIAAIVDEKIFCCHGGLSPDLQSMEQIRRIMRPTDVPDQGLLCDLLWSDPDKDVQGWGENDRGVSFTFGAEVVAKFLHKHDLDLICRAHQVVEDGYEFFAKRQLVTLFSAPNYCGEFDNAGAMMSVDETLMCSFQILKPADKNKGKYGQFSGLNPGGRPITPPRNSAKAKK
# NadD block: inhibitors of Staphylococcus aureus NadD; purified NadD enzyme, colorimetric absorbance read-out; inhibition, % at 20 µM; hit rate 0.78% among 360,000; in the data active = inhibition above about 26%
# TPT1 inhibitor: blocks Candida albicans tRNA 2'-phosphotransferase | recombinant caTPT1, FP RNA substrate dephosphorylation | hit rate 0.81% among 300,000 | inhibition, % at 5 µM;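 active = inhibition above the mean of all tested compounds plus 3 SD, set per screening campaign, cut at about 24% in these data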
# HNF4A DNA FP: change in binding of human HNF4 alpha to DNA | P41235 | HNF4a-FITC DNA binding, fluorescence polarization, 1 h | activity change, % at 10 µM | hit rate 0.3% among 360,000 | AID 1224865; in the data active = activity change above about 30%, passing the limit was not always enough
# Rpn11 inh: inhibitors of human proteasome Rpn11 | human 26S proteasome, Ub4-pepOG fluorescence polarization; 20S core pre-blocked with epoxomicin | inhibition, % at 20 µM | hit rate 0.59% among 360,000 | AID 588493;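 active = inhibition at 20 µM, scaled to each plate's controls, above about 33%, limit read from the data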
# CSN inh: inhibitors of human CSN-mediated cullin deneddylation | Q92905 | Purified CSN, SCF-Nedd8-OG deneddylation, fluorescence polarization | inhibition, % at 12.5 µM | hit rate 0.38% among 360,000;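 active = pattern-corrected inhibition above about 35%, with an unprinted fluorescence ratio check between 0.5 and 1.5, limit read from the data, passing the limit was not always enough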
#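 Detection – fluorescence polarization · System – HEK293T-derived human Csn5 enzyme · Controls – substrate-only high control, full reaction low control · Timing – 90 min, room temperature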
# Rpn11 confirm: confirmation of human proteasome Rpn11 inhibitors; shares compounds with Rpn11 inh; purified human 26S proteasome, Ub4-pepOG fluorescence polarization; proteasome pretreated with epoxomicin; inhibition, % at 20 µM; hit rate 29% among 1,900; AID 602318
# MMP-2 counter-1: counter-screen for RPN11 inhibitors: inhibition of human MMP-2 | shares compounds with Rpn11 inh | recombinant MMP-2, FRET peptide cleavage fluorescence | inhibition, % at 20 µM | hit rate 4% among 1,900;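 note: human MMP-2 activated beforehand with APMA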
# Thrombin inh: counter-screen for RPN11 inhibitors: inhibition of bovine thrombin | inhibition, % at 20 µM | hit rate 13% among 1,900 | shares compounds with Rpn11 inh | AID 602333 | bovine thrombin cleavage of Ub4-pepOG, fluorescence polarization;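 active = mean inhibition at least 40% at 20 µM, or signal 3 deviations below plate average, so some actives read negative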
# NadD conf: NadD (S. aureus) inhibition, single concentration confirmation | shares compounds with NadD block | purified S. aureus NadD, colorimetric enzyme assay | inhibition, % at 20 µM | hit rate 13% among 2,000 | AID 624309; in the data active = inhibition mostly above about 42%, no sharp cut-off; inactive = mostly below about 42%
# CSN5 deneddyl: validation of inhibitors of human CSN-mediated cullin deneddylation | hit rate 62% among 540 | Csn5 deneddylation of SCF-Nedd8OG, fluorescence polarization, 90 min | shares compounds with CSN inh | inhibition, % at 16.6 µM; in the data active = inhibition above about 50%
# MMP-2 counter-2: blocks human MMP-2 in a CSN deneddylation counter-screen | shares compounds with CSN inh | recombinant MMP-2, FRET substrate fluorescence, 60 min | inhibition, % at 16.6 µM | hit rate 33% among 540;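 active = corrected plate-normalized z-score of 5 or more, or -5 or less, or inhibition of 15% or more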
# Thrombin cntr: blocks bovine thrombin in a CSN deneddylation counter-screen; shares compounds with CSN inh; bovine thrombin cleavage of Ub4-pepOG, fluorescence polarization; inhibition, % at 16.6 µM; hit rate 49% among 540;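 active = inhibition at or above a set limit, with a fluorescence interference ratio between 0.5 and a set maximum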
# Numbers stand for hits; n = inactive; x = no result shown. Most compounds without a hit are left out; they make up all but 2.7% or so of the library. Cut-off read from the data, not from the text of the source, unless noted: active = inhibition above about 40%; inactive = the rest.
SMILES,PP1 counter,NadD block,TPT1 inhibitor,HNF4A DNA FP,Rpn11 inh,CSN inh,Rpn11 confirm,MMP-2 counter-1,Thrombin inh,CSN5 deneddyl,MMP-2 counter-2,Thrombin cntr,others
Cc1ccc(S(=O)(=O)c2cc3c(=O)n4cccc(C)c4nc3n(C3CCCCC3)c2=N)cc1,n,n,n,n,n,n,x,x,x,x,x,x,
O=C(Nc1nc2ccccc2s1)c1cc2c(s1)-c1ccccc1OC2,n,n,n,n,n,n,x,x,x,x,x,x,
Cc1ccc(S(=O)(=O)Nc2c(C)nc3nc(C)[nH]n3c2=O)c(C)c1,n,n,n,n,n,n,x,x,x,x,x,x,
Cc1cc(N2CCN(c3ccc([N+](=O)[O-])c4cccnc34)CC2)c2ccccc2n1,n,n,n,n,45,59,48,n,n,105,n,n,
C=CCn1c(N)c(C(=O)NCC2CCCO2)c2nc3ccccc3nc21 (centres undefined),n,n,n,n,43,36,n,n,n,101,n,n,
O=C(NCC1CCCO1)C(c1ccc(F)cc1)N(CC1CCCO1)C(=O)c1ccc(-c2ccccc2)[nH]1 (centres undefined),n,n,n,n,n,n,x,x,x,x,x,x,
Cc1nc(SCc2ccc(Cl)c(Cl)c2)ncc1C(=O)O,n,n,n,n,n,n,x,x,x,x,x,x,
COc1cc(Cl)cc(/C=N\NC(=O)c2ccc3c(c2)OCO3)c1O,x,n,x,n,97,99,134,n,76,n,23,n,
COC(=O)c1cc2c(=O)c3ccccc3oc2nc1/C=C/N(C)C,x,n,x,n,44,77,n,n,n,95,n,28,
COc1cc(/C=C2\SC(=S)N(Nc3ccccc3)C2=O)ccc1O,n,n,n,37,112,46,72,n,101,85,n,56,
COc1ccc(CNC(=O)C2CCC(CNS(=O)(=O)c3ccccc3)CC2)cc1 (centres undefined),n,n,n,n,n,n,x,x,x,x,x,x,
COc1ccc(Br)cc1/C=c1\sc2nc(-c3ccco3)nn2c1=O,n,40,n,n,91,41,n,n,n,70,n,n,NadD conf=n
Cc1cccn2c(=O)c3cc(C(=O)NC4CCCCC4)c(=N)n(Cc4ccc(F)cc4)c3nc12,n,n,n,n,n,n,x,x,x,x,x,x,
O=C(O)CN1C(=O)/C(=C\c2ccc(OC(=O)c3ccco3)cc2)SC1=S,n,n,n,73,122,54,96,n,68,82,n,68,
COc1ccccc1-c1cc(NC(C)=O)c2ncc(-c3cccc(C(C)=O)c3)n2c1,x,n,x,n,n,n,x,x,x,x,x,x,
Cn1ccc2c(N3c4ccccc4CCc4ccccc43)cc3c(c21)C1CCC3C1 (centres undefined),x,n,x,n,n,n,x,x,x,x,x,x,
O=C(CCCN1C(=O)/C(=C/c2ccco2)SC1=S)Nc1ccccc1C(=O)O,n,n,n,n,68,39,n,n,n,83,25,32,
O=C(Nc1cccc(S(=O)(=O)N2CCOCC2)c1)C1CCN(S(=O)(=O)c2ccccc2)CC1,n,n,x,n,n,n,x,x,x,x,x,x,
O=C(CCN1C(=O)/C(=C/c2ccco2)SC1=S)Nc1ccc(C(=O)O)c(O)c1,n,n,n,n,64,52,n,n,n,73,n,n,
